Laboratory results as given in ChEMBL document CHEMBL1154978, “Sesquiterpenes from Maytenus jelskii as potential cancer chemopreventive agents” (J Nat Prod, 2010).
The source made the active and inactive calls. The rule behind the calls is not given here.

Key:
Raji [1] = experiment: Inhibition of TPA-induced EBV early antigen activation in human Raji cells at 10 molar ratio after 48 hrs relative to TPA by indirect immunofluorescence technique; assay type: cell-based; parameters: scale not given: the % may be the effect or the level left; conditions: human gammaherpesvirus 4
Raji [2] = experiment: Inhibition of TPA-induced EBV early antigen activation in human Raji cells at 500 molar ratio after 48 hrs relative to TPA by indirect immunofluorescence technique; assay type: cell-based; parameters: scale not given: the % may be the effect or the level left; conditions: human gammaherpesvirus 4
Raji [3] = experiment: Cytotoxicity against human Raji cells carrying EBV genome by trypan blue staining method; assay type: cell-based; parameters: concentration or dose not given beside the values
Outline: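 Raji cells grown in RPMI-1640 with 10% FBS and exposed for 48 h at 37 °C to n-butyric acid (4 mmol), TPA (32 pmol) and test compound in DMSO. Viability of treated cells was read by Trypan Blue staining.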

Raji [4] = experiment: Inhibition of TPA-induced EBV early antigen activation in human Raji cells at 1000 molar ratio after 48 hrs relative to TPA by indirect immunofluorescence technique; assay type: cell-based; parameters: scale not given: the % may be the effect or the level left; conditions: human gammaherpesvirus 4
Raji [5] = experiment: Inhibition of TPA-induced EBV early antigen activation in human Raji cells at 100 molar ratio after 48 hrs relative to TPA by indirect immunofluorescence technique; assay type: cell-based; parameters: scale not given: the % may be the effect or the level left; conditions: human gammaherpesvirus 4
Mus musculus [6] = experiment: Inhibition of DMBA-induced/TPA-promoted carcinogenesis in ICR mouse assessed as reduction of papilloma-bearing mice at 85 nmol administered 1 hr before TPA treatment measured after 15 weeks
Mus musculus [7] = experiment: Inhibition of DMBA-induced/TPA-promoted carcinogenesis in ICR mouse assessed as reduction in number of skin papillomas per mouse at 85 nmol administered 1 hr before TPA treatment measured after 20 weeks; assay type: functional, organism-based
Outline: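 Female SPF ICR mice, 6 weeks old, 15 per group, with shaved backs. Initiation was a single topical dose of DMBA (100 µg, 390 nmol) in 0.1 mL acetone. From one week later, TPA (1 µg, 1.7 nmol) in acetone was applied twice weekly. Compound (85 nmol in 0.1 mL acetone) was applied topically 1 h before each TPA dose. Papillomas per mouse were recorded weekly for 20 weeks.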

Mus musculus [8] = experiment: Inhibition of DMBA-induced/TPA-promoted carcinogenesis in ICR mouse assessed as reduction of papilloma-bearing mice at 85 nmol administered 1 hr before TPA treatment measured after 10 weeks
Mus musculus [9] = experiment: Inhibition of DMBA-induced/TPA-promoted carcinogenesis in ICR mouse assessed as reduction of papilloma-bearing mice at 85 nmol administered 1 hr before TPA treatment measured after 20 weeks

SMILES | Activity (Raji [1]) [%] | Activity (Raji [2]) [%] | Activity (Raji [3]) [%] | Activity (Raji [4]) [%] | Activity (Raji [5]) [%] | Papilloma-bearing mice % (Mus musculus [6]) [%] | Activity (Mus musculus [7]) | Papilloma-bearing mice % (Mus musculus [8]) [%] | Papilloma-bearing mice % (Mus musculus [9]) [%]
CC(=O)O[C@H]1[C@H](OC(=O)c2ccccc2)[C@@]2(C)[C@@H](OC(=O)/C=C/c3ccccc3)C[C@@H]3[C@@H](O)[C@]2(OC3(C)C)[C@@](C)(O)[C@H]1O | 100 | 35.2 | 60 | 5.3 | 85.2 | – | – | – | –
CC(=O)O[C@H]1[C@H](OC(=O)c2ccccc2)[C@@]2(C)[C@@H](OC(=O)/C=C/c3ccccc3)C[C@@H]3[C@@H](OC(C)=O)[C@]2(OC3(C)C)[C@@](C)(O)[C@H]1OC(C)=O | 100 | 39.6 | 60 | 8.9 | 87.4 | – | – | – | –
CC(=O)O[C@H]1[C@H](OC(=O)c2ccccc2)[C@@]2(C)[C@@H](OC(=O)/C=C/c3ccccc3)C[C@@H]3C[C@]2(OC3(C)C)[C@@](C)(O)[C@H]1OC(C)=O | 100 | 53.2 | 60 | 11.8 | 86.3 | – | – | – | –
CC1=C(/C=C/C(C)=C/C=C/C(C)=C/C=C/C=C(C)/C=C/C=C(C)/C=C/C2=C(C)CCCC2(C)C)C(C)(C)CCC1 [BETA CAROTENE] | 100 | 33.3 | 70 | 8.6 | – | – | – | – | –
CC(=O)O[C@H]1[C@H](OC(=O)c2ccccc2)[C@@]2(C)[C@@H](OC(=O)/C=C/c3ccccc3)C[C@@H]3[C@@H](O)[C@]2(OC3(C)C)[C@@](C)(O)[C@H]1OC(C)=O | 100 | 51.3 | 60 | 10.1 | 85.2 | – | – | – | –
CC(=O)O[C@H]1[C@H](OC(=O)c2ccccc2)[C@@]2(C)[C@@H](OC(=O)c3ccccc3)C[C@@H]3[C@@H](OC(C)=O)[C@]2(OC3(C)C)[C@@](C)(O)[C@H]1O [2BETA,3BETA,4BETA,TRIHYDROXYCELARBICO] | 98.6 | 33.2 | 60 | 0 | 77.5 | 53.3 | Active | 20 | 90
CC(=O)O[C@H]1[C@H](OC(=O)c2ccccc2)[C@@]2(C)[C@@H](OC(=O)/C=C/c3ccccc3)C[C@@H]3C[C@]2(OC3(C)C)[C@@](C)(O)[C@H]1O | 100 | 52 | 60 | 10.9 | 86.2 | – | – | – | –
CC(=O)O[C@H]1[C@H](OC(=O)c2ccccc2)[C@@]2(C)[C@@H](OC(=O)/C=C/c3ccccc3)C[C@@H]3[C@@H](OC(C)=O)[C@]2(OC3(C)C)[C@@](C)(O)[C@H]1O | 100 | 50.1 | 60 | 9.3 | 84.3 | – | – | – | –
CC(=O)O[C@H]1[C@H](OC(=O)c2ccccc2)[C@@]2(C)[C@@H](OC(=O)c3ccccc3)C[C@@H]3[C@@H](OC(C)=O)[C@]2(OC3(C)C)[C@@](C)(O)[C@H]1OC(=O)c1cccnc1 | 100 | 36.6 | 60 | 7.5 | 87.6 | – | – | – | –
CC(=O)O[C@H]1[C@H](OC(=O)c2ccccc2)[C@@]2(C)[C@@H](OC(=O)c3ccccc3)C[C@@H]3[C@@H](OC(=O)c4ccccc4)[C@]2(OC3(C)C)[C@@](C)(O)[C@H]1O | 100 | 54.2 | 60 | 13.7 | 87.1 | – | – | – | –
